Measured values published in ChEMBL document CHEMBL4364284, “Design, Synthesis, and Efficacy Testing of Nitroethylene- and 7-Nitrobenzoxadiazol-Based Flavodoxin Inhibitors against Helicobacter pylori Drug-Resistant Clinical Strains and in Helicobacter pylori-Infected Mice” (J Med Chem, 2019).
In brackets after ≈: the same amount, converted by molar mass. Activity calls are given as the source filed them. The calls are words filed in the database; no cut-off is given here.

System: not listed separately
Assay: Therapeutic index, ratio of MCC50 for human HeLa cells to MIC for inhibition of flavodoxin in Mnz-resistant Helicobacter pylori NCTC 11637 ATCC 43504 assessed as reduction in bacterial growth
Format: toxicity
Conditions: read-out: TI
How it was run: (§1)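 TI is MCC50/MIC. For MCC50, HeLa cells (30 000/well, DMEM with 10% FBS) were exposed to compound at 25–1000 μM final. Viability by XTT at 450/650 nm; MCC50 is the concentration giving 50% lysis from viability curves. Run twice in triplicate.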

Row | Structure (SMILES) | selectivity ratio
1 | O/N=C/Cc1cc(C(F)(F)F)cc(C(F)(F)F)c1 | > 8.5
2 | NCCc1ccccc1 [PHENETHYLAMINE] | > 15
3 | O=[N+]([O-])CCc1ccccc1 | > 4.7

Target: T1, Flavodoxin (Helicobacter pylori (strain ATCC 700392 / 26695) (Campylobacter pylori)) (UniProt O25776)
T1 sequence (whole entry): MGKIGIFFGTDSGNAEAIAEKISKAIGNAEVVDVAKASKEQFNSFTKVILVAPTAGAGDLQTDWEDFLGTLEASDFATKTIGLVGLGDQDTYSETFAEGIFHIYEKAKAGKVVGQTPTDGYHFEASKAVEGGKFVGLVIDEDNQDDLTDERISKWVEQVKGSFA
Assay: Inhibition of flavodoxin in Mnz-resistant Helicobacter pylori NCTC 11637 ATCC 43504 assessed as reduction in bacterial growth measured after 48 hrs by resazurin staining-based microdilution method
Conditions: Helicobacter pylori NCTC 11637 = CCUG 17874 = ATCC 43504
How it was run: (§2)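 Broth microdilution in brain heart infusion with 4% FBS. Inoculum diluted to OD600 0.01. Two-fold dilutions from a DMSO stock cover 64–0.031 μg/mL, with DMSO ≤1% v/v. Incubated 48 h at 37 °C under microaerophilic conditions. MIC is the lowest concentration giving complete growth inhibition, read by resazurin colour change and confirmed by spotting on blood agar. Run twice in triplicate.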

Row | Structure (SMILES) | MIC [µM]
4 | O/N=C/Cc1cc(C(F)(F)F)cc(C(F)(F)F)c1 | 59 (≈ 16 µg/mL)
5 | NCCc1ccccc1 [PHENETHYLAMINE] | 66 (≈ 8 µg/mL)
6 | O=[N+]([O-])CCc1ccccc1 | 212 (≈ 32 µg/mL)

System: not listed separately
Assay: Therapeutic index, ratio of MCC50 for human HeLa cells to MIC for inhibition of flavodoxin in metronidazole-resistant Helicobacter pylori isolate 3 assessed as reduction in bacterial growth
Format: toxicity
Conditions: read-out: TI
How it was run: as §1

Row | Structure (SMILES) | selectivity ratio
7 | O/N=C/Cc1cc(C(F)(F)F)cc(C(F)(F)F)c1 | 4.2
8 | O=[N+]([O-])CCc1ccccc1 | 4.7

System: Staphylococcus aureus
Assay: Effect on growth of Staphylococcus aureus ATCC 1228 after 48 hrs by resazurin-dye based microdilution assay
Format: organism-based
Conditions: not given

Row | Structure (SMILES) | Activity
9 | O/N=C/Cc1cc(C(F)(F)F)cc(C(F)(F)F)c1 | Non-Toxic
10 | NCCc1ccccc1 [PHENETHYLAMINE] | Non-Toxic
11 | O=[N+]([O-])CCc1ccccc1 | Non-Toxic

Target: T1, Flavodoxin (Helicobacter pylori (strain ATCC 700392 / 26695) (Campylobacter pylori))
Assay: Inhibition of flavodoxin in Helicobacter pylori SS1 assessed as reduction in bacterial growth measured after 48 hrs by resazurin staining-based microdilution method
Conditions: not given
How it was run: as §2

Row | Structure (SMILES) | MIC [µM]
12 | O/N=C/Cc1cc(C(F)(F)F)cc(C(F)(F)F)c1 | 236 (≈ 64 µg/mL)
13 | NCCc1ccccc1 [PHENETHYLAMINE] | 132 (≈ 16 µg/mL)
14 | O=[N+]([O-])CCc1ccccc1 | 212 (≈ 32 µg/mL)

System: not listed separately
Assay: Toxicity in NMRI mouse infected with Helicobacter pylori SS1 assessed as change in appetite at 10 to 20 mg/100g, po administered daily via gavage for 8 days starting from 1 week post-infection
Format: organism-based
Conditions: in vivo
How it was run: (§3)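 Female 6-week-old SPF NMRI mice infected orogastrically with Hp SS1 on days 1 and 3. Compound in 5–10% DMSO/olive oil (100 μL) given by daily oral gavage for 8 days from day 8. Body weight and appetite were monitored during treatment; infected controls received vehicle alone.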

Row | Structure (SMILES) | Activity
15 | NCCc1ccccc1 [PHENETHYLAMINE] | Non-Toxic

System: not listed separately
Assay: Therapeutic index, ratio of MCC50 for human HeLa cells to MIC for inhibition of flavodoxin in rifampicin-resistant Helicobacter pylori isolate 5 assessed as reduction in bacterial growth
Format: toxicity
Conditions: read-out: TI
How it was run: as §1

Row | Structure (SMILES) | selectivity ratio
16 | O/N=C/Cc1cc(C(F)(F)F)cc(C(F)(F)F)c1 | 4.2
17 | O=[N+]([O-])CCc1ccccc1 | 4.7

Target: T1, Flavodoxin (Helicobacter pylori (strain ATCC 700392 / 26695) (Campylobacter pylori))
Assay: Binding affinity to Helicobacter pylori flavodoxin by isothermal titration calorimetric method
Conditions: not given

Row | Structure (SMILES) | Activity
18 | O/N=C/Cc1cc(C(F)(F)F)cc(C(F)(F)F)c1 | Active
19 | NCCc1ccccc1 [PHENETHYLAMINE] | Active
20 | O=[N+]([O-])CCc1ccccc1 | Active

System: Escherichia coli
Assay: Effect on growth of Escherichia coli DH5[alpha] after 48 hrs by resazurin-dye based microdilution assay
Format: organism-based
Conditions: not given

Row | Structure (SMILES) | Activity
21 | O/N=C/Cc1cc(C(F)(F)F)cc(C(F)(F)F)c1 | Non-Toxic
22 | NCCc1ccccc1 [PHENETHYLAMINE] | Non-Toxic
23 | O=[N+]([O-])CCc1ccccc1 | Non-Toxic

System: not listed separately
Assay: Therapeutic index, ratio of MCC50 for human HeLa cells to MIC for inhibition of flavodoxin in clarithromycin/metronidazole-resistant Helicobacter pylori isolate 4 assessed as reduction in bacterial growth
Format: toxicity
Conditions: read-out: TI
How it was run: as §1

Row | Structure (SMILES) | selectivity ratio
24 | O/N=C/Cc1cc(C(F)(F)F)cc(C(F)(F)F)c1 | 34
25 | O=[N+]([O-])CCc1ccccc1 | 605

System: not listed separately
Assay: Toxicity in NMRI mouse infected with Helicobacter pylori SS1 assessed as change in body weight at 10 to 20 mg/100g, po administered daily via gavage for 8 days starting from 1 week post-infection
Format: organism-based
Conditions: in vivo
How it was run: as §3

Row | Structure (SMILES) | Activity
26 | NCCc1ccccc1 [PHENETHYLAMINE] | Non-Toxic

Target: T1, Flavodoxin (Helicobacter pylori (strain ATCC 700392 / 26695) (Campylobacter pylori))
Assay: Inhibition of flavodoxin in Helicobacter pylori ATCC 700392 26695 assessed as reduction in bacterial growth measured after 48 hrs by resazurin staining-based microdilution method
Conditions: Helicobacter pylori 26695
How it was run: as §2

Row | Structure (SMILES) | MIC [µM]
27 | O/N=C/Cc1cc(C(F)(F)F)cc(C(F)(F)F)c1 | 118 (≈ 32 µg/mL)
28 | NCCc1ccccc1 [PHENETHYLAMINE] | 66 (≈ 8 µg/mL)
29 | O=[N+]([O-])CCc1ccccc1 | 106 (≈ 16 µg/mL)

System: not listed separately
Assay: Therapeutic index, ratio of MCC50 for human HeLa cells to MIC for inhibition of flavodoxin in Helicobacter pylori ATCC 700392 26695 assessed as reduction in bacterial growth
Format: toxicity
Conditions: HeLa cells versus Helicobacter pylori ATCC 700392 26695, read-out: TI
How it was run: as §1

Row | Structure (SMILES) | selectivity ratio
30 | O/N=C/Cc1cc(C(F)(F)F)cc(C(F)(F)F)c1 | > 4.2
31 | NCCc1ccccc1 [PHENETHYLAMINE] | > 15
32 | O=[N+]([O-])CCc1ccccc1 | > 9.4

System: not listed separately
Assay: Therapeutic index, ratio of MCC50 for human HeLa cells to MIC for inhibition of flavodoxin in clarithromycin/metronidazole-resistant Helicobacter pylori isolate 6 assessed as reduction in bacterial growth
Format: toxicity
Conditions: read-out: TI
How it was run: as §1

Row | Structure (SMILES) | selectivity ratio
33 | O/N=C/Cc1cc(C(F)(F)F)cc(C(F)(F)F)c1 | 4.2
34 | O=[N+]([O-])CCc1ccccc1 | 4.7

System: not listed separately
Assay: Toxicity in NMRI mouse assessed as change in body weight at 10 to 20 mg/100g, po administered daily via gavage for 8 days
Format: organism-based
Conditions: in vivo, 192 h

Row | Structure (SMILES) | Activity
35 | NCCc1ccccc1 [PHENETHYLAMINE] | Non-Toxic

System: not listed separately
Assay: Cytotoxicity against human HeLa cells assessed as reduction in cell viability by XTT assay
Format: cell-based
Conditions: read-out: MCC50
How it was run: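 HeLa cells grown in DMEM with 10% FBS, penicillin and streptomycin at 37 °C, 5% CO2; 30 000 cells/well. XTT viability read at 450 and 650 nm. MCC50 (50% lysis) came from viability-versus-concentration curves. Two experiments, each in triplicate.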

Row | Structure (SMILES) | CC50 [µM]
36 | O/N=C/Cc1cc(C(F)(F)F)cc(C(F)(F)F)c1 | > 500
37 | NCCc1ccccc1 [PHENETHYLAMINE] | > 1000
38 | O=[N+]([O-])CCc1ccccc1 | > 1000

Target: T1, Flavodoxin (Helicobacter pylori (strain ATCC 700392 / 26695) (Campylobacter pylori))
Assay: Binding affinity to Helicobacter pylori flavodoxin by thermal upshift assay
Conditions: not given

Row | Structure (SMILES) | Activity
39 | O/N=C/Cc1cc(C(F)(F)F)cc(C(F)(F)F)c1 | Active
40 | NCCc1ccccc1 [PHENETHYLAMINE] | Active
41 | O=[N+]([O-])CCc1ccccc1 | Active

System: not listed separately
Assay: Therapeutic index, ratio of MCC50 for human HeLa cells to MIC for inhibition of flavodoxin in metronidazole-resistant Helicobacter pylori isolate 2 assessed as reduction in bacterial growth
Format: toxicity
Conditions: read-out: TI
How it was run: as §1

Row | Structure (SMILES) | selectivity ratio
42 | O/N=C/Cc1cc(C(F)(F)F)cc(C(F)(F)F)c1 | 4.2
43 | O=[N+]([O-])CCc1ccccc1 | 4.7

System: not listed separately
Assay: Therapeutic index, ratio of MCC50 for human HeLa cells to MIC for inhibition of flavodoxin in Helicobacter pylori SS1 assessed as reduction in bacterial growth
Format: toxicity
Conditions: HeLa cells versus Helicobacter pylori SS1, read-out: TI
How it was run: as §1

Row | Structure (SMILES) | selectivity ratio
44 | O/N=C/Cc1cc(C(F)(F)F)cc(C(F)(F)F)c1 | > 2.1
45 | NCCc1ccccc1 [PHENETHYLAMINE] | > 7.6
46 | O=[N+]([O-])CCc1ccccc1 | > 4.7

System: not listed separately
Assay: Therapeutic index, ratio of MCC50 for human HeLa cells to MIC for inhibition of flavodoxin in metronidazole-resistant Helicobacter pylori isolate 1 assessed as reduction in bacterial growth
Format: toxicity
Conditions: read-out: TI
How it was run: as §1

Row | Structure (SMILES) | selectivity ratio
47 | O/N=C/Cc1cc(C(F)(F)F)cc(C(F)(F)F)c1 | 4.2
48 | O=[N+]([O-])CCc1ccccc1 | 4.7
